# In the RNAGym collection of RNA variant scans (doi:10.1126/science.aae0568):
# Fewer inactive variants are shown than the library holds.
# B1: tRNA (parent)
# chain: GUUCCGUUGGCGUAAUGGUAACGCGUCUCCCUCCUAAGGAGAAGACUGCGGGUUCGAGUCCCGUACGGAACG
# Variants of: B1
# Assay: yeast fitness relative to wild type (ratio to wild type); higher = fitter; tRNA-Arg(CCU), competitive growth, 37 C, YPD
# Method in brief: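 Changes in genotype frequencies gave Darwinian fitness relative to wild type. Frequencies were read by 100-nucleotide paired-end sequencing of gene amplicons before and after pooled Saccharomyces cerevisiae strains, carrying tRNA-Arg(CCU) gene variants at the native locus, were competed in YPD at 37°C for 24 hours in six replicates. A genotype was kept only with ≥ 100 starting reads, and estimates < 0.5 were set to 0.5.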
row,Variant,yeast fitness
1,GUUCCGUUGGCGUAAUGGUAACGCGUCUCCCUCUUAACGAGAAGACUGCGGGUUAGAGUCCCGCACGGAACG,≤ 0.5
2,GUUCCGUUGGCGUAAUGGUAACGCGUCUCCCUCUUAAGGAGAAGCCUGCGGGUUCGAGUACCGUACGGAACG,≤ 0.5
3,GUUCCGUUGGCGUAAUGGUAACGCGUCUCCCUCUUAAGGAGAAGACUGCAGGUUCGAGUCCCGUACGGAACG,0.67
4,GUUCCGUUGGCGUAAUGGUAACGCGUCUCCCUCUUAAGGAGAACCCUGCGGGUUCGAGUCCCGUAAGGAACG,0.591
5,GUUCCGUUGGCGUAAUGGUAACGCGUCUCCCUCUUAAGGAGAAGCCUGCGGGUUCGAGUCCCGUACGGCCCG,0.569
6,GUUCCGUUGGCGUAAUGGUAACGCGUCUCCCUCUUAAGGAGAAGACUCCGGGUUCGAGUCCCGUAUGGAACG,0.635
7,GUUCCGUUGGCGUAAUGGUAACGCGUCUCCCUCUUAUGGAGAAGAAUGCGAGUUCGAGUCCCGUUCGGAACG,≤ 0.5
8,GUUCCGUUGGCGUAAUGGUAACGCGUCUCCCUCUUAAGGAGAAGACUGCGGGUUUGAGUCCCGUACCGAACG,0.558
9,GUUCCGUUGGCGUAAUGGUAACGCGUCUCCCUCUUAAGGAGAAGACUGCGGGUUUGAGUCCCGUAUGGAACG,0.532
10,GUUCCGUUGGCGUAAUGGUAACGCGUCUCCCUCUUAAGGACAAGACUGCGGGUUCGAGUCCCGUACGGAACG,0.768
11,GUUCCGUUGGCGUAAUGGUAACGCGUCUCCCUCUUAAGGAGAAGAAUGCCGGUUCGAGUCCCGUACGGAACG,≤ 0.5
12,GUUCCGUUGGCGUAAUGGUAACGCGUCUCCCUCUUAAGGAGAAGACUGCGGGUUCGAGUCCCGUACGGUCCG,0.541
13,GUUCCGUUGGCGUAAUGGUAACGCGUCUCCCUCUUAAAGAGAAGACUGCGGGUUCGAGUCGCGUACGGAACG,≤ 0.5
14,GUUCCGUUGGCGUAAUGGUAACGCGUCUCCCUCUUAAGGAGAAGACUGCGGGUUCGAGUCGCGUACGGACCG,0.528
15,GUUCCGUUGGCGUAAUGGUAACGCGUCUCCCUCUUAAGGAGAAGACUGCGGGUUCGAGUCGCGUACGGAUCG,≤ 0.5
16,GUUCCGUUGGCGUAAUGGUAACGCGUCUCCCUCUUAAGGGGAGGACUGCGGGUUCGAGUCCAGUACGGCACG,≤ 0.5
17,GUUCCGUUGGCGUAAUGGUAACGCGUCUCCCUCUUAAAGAGAAGACUGCGGGUUCGAGUCCCGUACGGAACG,0.689
18,GUUCCGUUGGCGUAAUGGUAACGCGUCUCCCUCUUAAGGAGAAGACUGCGGGUUAGAGUCCCGUACGGAUCG,0.619
19,GUUCCGUUGGCGUAAUGGUAACGCGUCUCCCUCUUAAGGAGAAGACUGCGGGUUCGAGUGCCGUACGGACCG,≤ 0.5

row,Variant,yeast fitness
1,GUUCCGUUGGCGUAAUGGUAACGCGUCUCCCUCUUAUGGAGAAGUCUGCGGGUUCGGGUCUCGUACGGAGCG,≤ 0.5
2,GUUCCGUUGGCGUAAUGGUAACGCGUCUCCCUCUUAAGGAGAAGACUGCGGGUUUGAGUCCCGUUCGGAACG,0.607
3,GUUCCGUUGGCGUAAUGGUAACGCGUCUCCCUCUUAUGGAGAAGGCUGCGGGUUCGAGUCCCGUACGGAACG,≤ 0.5
4,GUUCCGUUGGCGUAAUGGUAACGCGUCUCCCUCUUAAGGAGGAGACUGCGGGUUCGAGUCCCGUACGGAACG,0.712
5,GUUCCGUUGGCGUAAUGGUAACGCGUCUCCCUCUUAAGGAGAGGACUGCGGGUUCGAGUCCCGUACGGCACG,0.553
6,GUUCCGUUGGCGUAAUGGUAACGCGUCUCCCUCUUAAGGAGAAGAGUGCGGGUUCGAGUCCCGUUCGGAACG,0.563
7,GUUCCGUUGGCGUAAUGGUAACGCGUCUCCCUCUUAAGGAGAAGACUGCGGGUUAGAGUCCUGUAUGGAACG,≤ 0.5
8,GUUCCGUUGGCGUAAUGGUAACGCGUCUCCCUCUUAAGGAGAAGCCUGCGGAUUCGAGUCCCGUGCGGAACG,0.688
9,GUUCCGUUGGCGUAAUGGUAACGCGUCUCCCUCUUAAGGAGAAGACUGCGGGUUCCAGUCCCGUACGGAACG,0.51
10,GUUCCGUUGGCGUAAUGGUAACGCGUCUCCCUCUUAAGGAGAAGACUGCGGGUUUGAGUCCCCUACGGAACG,≤ 0.5
11,GUUCCGUUGGCGUAAUGGUAACGCGUCUCCCUCUUAAGGAGAAGAGUGCGGGUUCGAGUCCCGUACGGAUCG,0.601
12,GUUCCGUUGGCGUAAUGGUAACGCGUCUCCCUCUUAAGGAGAAGACUGCGGGUUUGAGUACCGUACGGAACG,≤ 0.5
13,GUUCCGUUGGCGUAAUGGUAACGCGUCUCCCUCUUAAGGAGAAGACUGCGAGUUCGAGUCCCGUACGGAACG,0.547
14,GUUCCGUUGGCGUAAUGGUAACGCGUCUCCCUCUUAAGAAGAAGACUGCGGGUUCGAGUCCUGUACGGAACG,0.607
15,GUUCCGUUGGCGUAAUGGUAACGCGUCUCCCUCUUAAGGAAAAGACAGCGGGUUCGACUCCCCUACAGAACG,≤ 0.5
16,GUUCCGUUGGCGUAAUGGUAACGCGUCUCCCUCUUAAGGAGAAGUCUGCGGGUUCGAGUCCCGUAUGGAACG,0.57
17,GUUCCGUUGGCGUAAUGGUAACGCGUCUCCCUCUUAAGGAGAACACUGCGGGUUCAAGUCCCGUACGGAACG,≤ 0.5
18,GUUCCGUUGGCGUAAUGGUAACGCGUCUCCCUCUUAUGGAGAAGUCUGCGGGUUCGGGUCUCGUACGGAACG,≤ 0.5
